# T cruzi repl – T. cruzi replication inhibition; T. cruzi beta-gal in NIH3T3, luminescence, 90 h; inhibition, % (test concentration not listed); 300,000 compounds, 1.4% hits; AID 1885;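 active = mean inhibition across valid replicates above about 55%, limit read from the data; inconclusive = mean below that limit but half or more replicates reach it; inactive = mean below it, under half of replicates reach it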;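 also: signal also drops with host cell toxicity which is not excluded here; 0% = plate median of DMSO wells and 100% = zero luminescence signal; higher percent means less beta-gal luminescence so fewer parasites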
#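 System: mouse NIH/3T3 fibroblasts infected with β-gal-expressing T. cruzi Tulahuen C4 / Input: NIH/3T3 cells, 5,000 per well / Buffer or medium: Low-serum DMEM with 2% FBS / Probe or stimulus: 5000 reporter trypomastigotes per well / Schedule: ≥90 h infection period, 3 h prior cell attachment / Measured by: GalScreen luminescence, 60 min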
# H9c2 TAG inh – reduces triacylglycerol accumulation in H9c2 cells | Nile Red lipid (TAG) fluorescence; cells loaded with 200 µM oleic acid | inhibition, % at 12.5 µM | 230,000 compounds, 0.66% hits | AID 651582;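 active = pattern-corrected inhibition of lipid staining of at least 50% with the nuclear-stain viability signal not falling by more than 50%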;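 also: 0% = DMSO wells and 100% = triacsin C control wells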
# CSC inhib – blocks cancer stem cells | cancer stem cell-like cells viability, luminescence | inhibition, % at 7.5 µM | 300,000 compounds, 1.1% hits | AID 2717; in the data active = inhibition above about 75%; inconclusive = no clear call, values can overlap the other calls; tested in HMLE shEcad cells
# Calb FLC – affects C. albicans growth with fluconazole | C. albicans CaCi-2 + fluconazole, Alamar Blue growth, 48 h | growth inhibition, % (no concentration beside the values) | 300,000 compounds, 0.57% hits | AID 1979;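 active = growth inhibition above about 58% in most replicates, limit read from the data, passing the limit was not always enough; inconclusive = exactly half the replicates above a set limit; inactive = most replicates below a set limit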;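 also: all wells also contain fluconazole at 8 µg/ml as a sub-toxic cotreatment; 0% = median of DMSO wells and 100% = median of geldanamycin control wells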
# Bfl-1 A1 inh – inhibitors of the anti-apoptotic protein A1, read as caspase activation | AID 2462 | MEF A1-2A-BIM cells, Caspase-Glo 3/7 luminescence, 3 h; percent of clofoctol response, vehicle zero | caspase activation, % (no concentration beside the values) | 330,000 compounds, 0.066% hits;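 active = over half of replicate activation scores above 10%, or exactly half above 10 with the replicate mean above 10; inconclusive = replicate mean below 10 yet half the replicates above 10; inactive = over half of replicates below 10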
# Beta cell apopt – beta cell apoptosis inhibition | INS-1E cytokine-induced death, ATP luminescence, 48 h; percent of positive-control rescue, neutral wells zero | protection from apoptosis, % (test concentration not listed) | 300,000 compounds, 0.8% hits | AID 435005;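 active = Every replicate reaches about 75%, or at least half do and their mean reaches it too, limit read from the data; inconclusive = At least half of replicates reach the limit but their mean does not; inactive = Under half of replicates reach the limit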;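 also: 0% = cytokine-treated negative control wells and 100% = positive control rescue; higher means more ATP so stronger rescue from cytokine killing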
# Numbers without * were called inactive; ? = inconclusive; / = no result shown. An excerpt weighted towards active compounds, which were near 3.1% of everything screened.
SMILES,T cruzi repl,H9c2 TAG inh,CSC inhib,Calb FLC,Bfl-1 A1 inh,Beta cell apopt
Cc1ccc(C2=NN(C(=O)c3cccs3)C(c3ccccc3O)C2)cc1 (stereo unspecified),64*,17,2,26,-1,9
CCC(=O)c1ccc(OCC(=O)Nc2cc(S(=O)(=O)N3CCCCC3)ccc2N2CCN(CC)CC2)cc1,45,24,-8,3,-1,9
Cn1c(C(=O)OC(C(=O)NC2CCCC2)c2cccnc2)cc2sccc21 (stereo unspecified),65*,/,/,12,1,/
Cc1onc(-c2cccc(Cl)c2Cl)c1C(=O)O/N=C(\N)c1ccc([N+](=O)[O-])o1,78*,14,16,-3,-1,15
Cc1nn(Cc2c(Cl)cccc2Cl)c(C)c1NC(=O)c1cnn2c(C(F)F)cc(-c3ccccc3)nc12,19,1,-5,4,1,-6
N=c1n(CCN2CCCCC2)c2ccccc2n1CC(=O)c1ccc(Cl)c(Cl)c1,30,46,103*,8,0,39
O=C(NN=Cc1cc(Br)c(O)c(Br)c1)c1ccccc1NS(=O)(=O)c1cccs1,/,7,11,/,1,1
CC(Oc1ccc(Cl)cc1Cl)C(=O)NNC(=O)c1ccncc1 (stereo unspecified),-3,1,15,10,0,0
Cc1nc(SCC(=O)N2CCCC2=O)c2c(C)c(C)sc2n1,/,-7,/,/,/,/
CSc1ncnc2c1ncn2CCCN(C)Cc1ccco1,/,17,/,/,/,/
Cc1cccc(NC(=O)c2nc[nH]c2C(=O)NCCCCCNC(=O)OC(C)(C)C)c1,/,-17,4,/,-2,12
O=C(NNC(=O)c1cc(Cl)ccc1O)c1ccc(NS(=O)(=O)c2cccs2)cc1,-12,-11,95*,84*,0,/
CCOc1ccc2c3c(c(=O)oc2c1OCC)CCCC3,26,-7,-3,-7,0,/
Cc1c(N/N=C(\C#N)C(=O)c2ccc(Cl)cc2)c(=O)n(-c2ccccc2)n1C,-5,-22,26,17,0,76*
O=C(Nc1nc(=O)c2ccccc2s1)c1ccccc1,21,-23,7,87*,-1,-3
CN(CC(=O)Nc1ccc(N2CCOCC2)cc1)C(=O)c1ccc(CS(C)(=O)=O)cc1,/,0,-11,/,0,-10
O=C(c1cccs1)N1N=C(c2ccccc2)CC1c1ccccc1O (stereo unspecified),57*,-5,4,31,0,6
CN(C)CCCN(C(=O)c1cc2ccccc2oc1=O)c1nc2c(F)cccc2s1,56*,/,/,0,0,-9
Cc1ccc(S(=O)(=O)N(CC(=O)N(C(C)C)C(C)C)C(=O)N2CCN(C)CC2)cc1,-8,/,-18,0,0,-6
Cc1nnc(C)n1/N=C/c1c(O)ccc2ccccc12,-13,/,-12,-6,-1,-3
Cc1ccc(S(=O)(=O)N2CCN(c3ncnc4sccc34)CC2)cc1,-3,-20,-2,71,0,89*
Cc1cc(C)c2[nH]c(=O)c(CN(Cc3ccc4c(c3)OCO4)Cc3nnnn3C3CCCC3)cc2c1,71*,/,11,-10,0,-15
CCC(=O)NNc1nc2c(C)cc(C)cc2s1,-17,5,-2,-18,1,1
COc1cc(OC)c2nc(C)c3c(c2c1)N(c1ccc(O)cc1)CC3,83*,25,20,-7,-1,46
Cc1cc(C)c(C(=O)CC(=O)c2cccnc2)c(C)c1,/,10,/,/,/,/
SMILES,T cruzi repl,H9c2 TAG inh,CSC inhib,Calb FLC,Bfl-1 A1 inh,Beta cell apopt
CCCCN(C(=O)c1cc(S(=O)(=O)N2CCCCC2)ccc1Cl)c1c(N)n(CCC)c(=O)[nH]c1=O,/,-3,/,/,/,/
Cc1ccc(C(=O)N2CCN(C/C=C/c3ccccc3)CC2)cc1S(=O)(=O)N1CCOCC1,/,3,/,/,/,/
COc1ccc2c(C)nc(Nc3nc(C)c(C)c(=O)[nH]3)nc2c1,1,125,106*,?,0,52
CN(C)CCNC(=O)c1cccc2nc3c(ccc4ccccc43)nc12,/,51*,/,/,/,/
O=C(NC(c1cccnc1)C(F)(F)F)c1cc(COc2ccc3c(c2)CCCC3)on1 (stereo unspecified),14,/,27,11,-1,107*
CN1/C(=C\C(=O)c2cccs2)C(C)(C)c2ccccc21,14,/,3,-4,2,-2
COc1cc(C(=O)N/N=C/c2ccsc2C)cc(OC)c1OC,28,46,76*,-1,1,20
CN1/C(=C/C(=O)c2cccs2)Sc2ccccc21,-5,/,-9,84*,-8,/
CCOc1ccc(Nc2cc(C)c3ccccc3n2)cc1,41,/,28,-4,0,2
Cc1nn(C)cc1-c1cc(C(=O)O)c2ccccc2n1,-4,-13,-11,4,0,-2
O=C(CCl)N(c1ccccc1)C1CCCCC1,65*,47,-16,24,1,107*
Cc1ccc(C(OCC(O)CNCc2ccc(F)cc2)c2ccccc2)cc1 (stereo unspecified),-13,/,50,-10,0,26
CCN(CC(O)CON=C1c2ccccc2-c2ccccc21)S(=O)(=O)c1ccc(C)cc1 (stereo unspecified),62*,/,46,-6,0,5
Oc1c(Cl)c(Cl)c2ncccc2c1Cl,/,9,/,/,/,/
CC(C)n1cnc2c(N(C)c3ccccc3)nc(N(CCN(C)C)Cc3ccccc3)nc21,51,52*,5,-7,1,2
CN1C/C(=C/c2ccccc2[N+](=O)[O-])C(=O)/C(=C\c2ccccc2[N+](=O)[O-])C1,/,69*,/,/,/,/
CCCCCCCNC(=O)C1(CC2CC(c3cccc(Br)c3)=NO2)CCNCC1 (stereo unspecified),12,134,159*,54,-1,/
CN(C)c1cccc(NC(=O)c2ccco2)c1,-6,-4,-3,0,-1,3
COc1cc(/C=C2\CC/C(=C\c3cc(OC)c(OC)c(OC)c3)C2=O)cc(OC)c1OC,35,-14,4,12,0,8
Cc1cc(NC(c2ccc(Cl)cc2)c2ccc3cccnc3c2O)no1 (stereo unspecified),37,-50,101*,101*,-1,/
O=C(CSc1nnc(COc2ccc(Cl)cc2)o1)N1c2ccccc2CCc2ccccc21,66*,/,19,-1,0,-3
Cc1cc(C)c2nc(SCC#N)cc(C)c2c1,-2,/,/,-9,2,/

# High-throughput results: PubChem, several laboratories
